In data set [1] the test system is Human immunodeficiency virus 1. The experiment in a line: Antiviral activity against HIV1 3B in human HOG.R5 cells by GFP-based reporter gene assay. It counts as functional, organism-based. The note with it: Human immunodeficiency virus 1, 3B. An outline of the steps:
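HOG.R5 GFP reporter cells in microtiter wells infected with HIV-1 IIIB (2.5 ng/mL p24) in presence of test material; GFP fluorescence read after 4 days to quantify infectivity; IC50 derived.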
On the technique in general: A reporter such as luciferase makes a cellular process visible.

Data set [2] can be described thus: Cytotoxicity against GFP reporter gene expressing human HOG.R5 cells at 10 ug/mL. It counts as cell-based. The note with it: in the assay text read “20 ug/mL” for “10 ug/mL”. The method in brief:
(§1)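 Run in parallel with the anti-HIV assay: HOG.R5 GFP reporter cultures given identical concentrations of test material but no virus; cell viability monitored after 4 days by combined microscopic and fluorometric measurement; CC50 derived.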

Data set [3] can be described thus: Cytotoxicity against GFP reporter gene expressing human HOG.R5 cells up to 20 ug/mL. It counts as cell-based. An outline of the steps: as §1
The nature of data set [4]: Cytotoxicity against GFP reporter gene expressing human HOG.R5 cells. It counts as cell-based. An outline of the steps:
as §1

Drawing on ChEMBL document CHEMBL1159381, “New Sesquiterpenes from Litsea verticillata” (J Nat Prod, 2003), this text covers IC50, Activity and CC50 for three compounds.

`CC(=O)CC/C(=C/C1=C(C)CCC1=O)C(C)C` [LITSEACHROMOLAEVANE B] gave an IC50 in data set [1] of 120 µM. Besides, the Activity entry in data set [2] and in data set [3] was “Non-toxic” each time.
On to `C=C1CC[C@@H](O)[C@]2(C)CC[C@H](C(C)C)[C@@H](O)[C@H]12`, for which half-maximal inhibition in data set [1] (IC50) required 73.1 µM. For the same compound, the Activity entry in data set [2] and in data set [3] was “Non-toxic” throughout.
In turn, `C=C1CC[C@H](C(C)(C)O)/C=C/[C@@H](C)CCC1=O` [LITSEAGERMACRANE] registered an IC50 in data set [1] of 27.5 µM. The compound also displayed a CC50 in data set [4] of 63.4 µM.

One may read the IC50 as the concentration that inhibits the measured activity by half. Read a low IC50 as higher potency. What is called CC50 is the concentration that lowers cell viability or growth by half. Low values mean harm at low concentration, high ones better tolerance by the cells.
